# This is a sample that favours compounds with a hit; in the whole collection about 2.2% have one here.
# RanGTP-Impb inh – disruptors of Ran-importin-beta complex formation – biochemical, FRET, CFP-Ran, YFP-importin-beta, homogeneous, primary screen. inhibition, % (no concentration beside the values). cell-free CFP-Ran/YFP-importin-beta FRET ratio. 300,000 tested, 1.1% active;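 active = more than half of the replicate wells show a fall in the fluorescence ratio signal beyond about 16%, limit read from the data, passing the limit was not always enough; inconclusive = exactly half of the replicate wells pass the set limit; inactive = fewer than half of replicates pass the limit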;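 note: 0% = DMSO wells and 100% = Ran loaded with GDP instead of GTP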
# eIF4E-4G inh – eIF4E/eIF4G interaction inhibition in translation initiation; TR-FRET eIF4E-eIF4GI(517-606) binding, 2 h; P63073+Q04637; inhibition, % at 21.7 µM; 220,000 tested, 0.37% active; AID 782;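 active = inhibition above about 30%, limit read from the data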;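 note: 0% = full FRET control wells and 100% = background wells lacking eIF4GI fragment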
# Target sequence (P63073 whole entry, looked up, the tested form may be a part): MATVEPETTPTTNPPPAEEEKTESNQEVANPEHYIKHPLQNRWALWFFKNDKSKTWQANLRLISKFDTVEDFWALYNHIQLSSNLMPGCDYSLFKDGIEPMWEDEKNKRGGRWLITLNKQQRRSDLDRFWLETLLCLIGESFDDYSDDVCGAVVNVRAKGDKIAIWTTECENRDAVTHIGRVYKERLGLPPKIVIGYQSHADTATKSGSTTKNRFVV
# Target sequence (Q04637 whole entry, looked up, the tested form may be a part): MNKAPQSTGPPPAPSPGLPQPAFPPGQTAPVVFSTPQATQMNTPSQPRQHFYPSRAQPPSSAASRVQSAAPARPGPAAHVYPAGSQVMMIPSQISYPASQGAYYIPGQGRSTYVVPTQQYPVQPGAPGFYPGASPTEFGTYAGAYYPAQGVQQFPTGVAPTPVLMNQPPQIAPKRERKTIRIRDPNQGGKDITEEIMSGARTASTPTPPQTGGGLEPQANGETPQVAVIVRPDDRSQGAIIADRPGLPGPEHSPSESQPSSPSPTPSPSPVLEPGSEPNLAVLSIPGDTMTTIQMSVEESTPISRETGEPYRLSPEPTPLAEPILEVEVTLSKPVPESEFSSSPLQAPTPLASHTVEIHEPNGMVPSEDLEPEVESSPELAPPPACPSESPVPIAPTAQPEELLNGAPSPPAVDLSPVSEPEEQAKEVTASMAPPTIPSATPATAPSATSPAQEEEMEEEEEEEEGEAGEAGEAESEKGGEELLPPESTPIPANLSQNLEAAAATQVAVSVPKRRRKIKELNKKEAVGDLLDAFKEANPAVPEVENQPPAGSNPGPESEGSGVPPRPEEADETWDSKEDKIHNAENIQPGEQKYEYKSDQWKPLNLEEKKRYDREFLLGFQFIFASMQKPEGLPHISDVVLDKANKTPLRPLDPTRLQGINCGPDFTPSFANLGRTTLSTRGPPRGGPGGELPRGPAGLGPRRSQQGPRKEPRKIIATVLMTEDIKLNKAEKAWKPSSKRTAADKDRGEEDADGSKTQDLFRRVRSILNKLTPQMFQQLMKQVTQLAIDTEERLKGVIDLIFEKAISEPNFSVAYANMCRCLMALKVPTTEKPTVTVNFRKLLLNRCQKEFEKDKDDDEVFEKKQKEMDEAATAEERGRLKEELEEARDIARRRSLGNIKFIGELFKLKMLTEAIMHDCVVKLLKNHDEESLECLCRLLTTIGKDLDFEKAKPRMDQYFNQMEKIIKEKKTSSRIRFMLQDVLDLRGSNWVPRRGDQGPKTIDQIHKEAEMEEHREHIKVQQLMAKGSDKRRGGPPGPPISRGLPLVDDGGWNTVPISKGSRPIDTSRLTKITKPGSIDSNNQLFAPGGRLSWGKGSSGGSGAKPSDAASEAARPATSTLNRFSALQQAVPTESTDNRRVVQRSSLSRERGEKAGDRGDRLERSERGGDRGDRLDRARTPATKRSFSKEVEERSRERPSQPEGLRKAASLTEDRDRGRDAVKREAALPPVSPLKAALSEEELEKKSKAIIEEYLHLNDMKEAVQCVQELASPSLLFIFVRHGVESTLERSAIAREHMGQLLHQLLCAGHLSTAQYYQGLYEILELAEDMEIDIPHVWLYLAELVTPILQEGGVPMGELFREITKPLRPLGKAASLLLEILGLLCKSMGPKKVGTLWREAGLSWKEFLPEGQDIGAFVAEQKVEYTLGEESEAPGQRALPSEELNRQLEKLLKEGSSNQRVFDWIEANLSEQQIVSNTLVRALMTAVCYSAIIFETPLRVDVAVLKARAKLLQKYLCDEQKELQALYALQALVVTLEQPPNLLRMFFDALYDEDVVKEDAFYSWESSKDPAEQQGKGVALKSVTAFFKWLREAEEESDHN
# Runt-SMMHC FRET – inhibitors of human RUNX1 Runt domain binding to CBFb-SMMHC; Q01196+Q13951; inhibition, % at 20 µM; Cerulean-Runt/Venus-CBFb-SMMHC FRET ratio 530/480, 1 h; 220,000 tested, 0.74% active; AID 1434;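 active = mean inhibition across duplicate retests at 20 µM reaching about 50%, limit read from the data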;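 note: 0% = DMSO wells and 100% = wells with excess untagged CBFb-SMMHC; inhibitors lower the FRET ratio by blocking Runt binding to CBFb-SMMHC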
# Hck Nef HTS – human Hck-Nef kinase inhibition; P08631; Recombinant Hck-YEEI plus Nef, Z-Lyte FRET kinase assay; inhibition, % at 20 µM; 220,000 tested, 0.68% active;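 active = Hck-Nef kinase inhibition above about 50%, limit read from the data; inactive = inhibition below that limit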;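 note: 0% = DMSO with Hck plus Nef and 100% = Hck alone without Nef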
# PERK inh – inhibitors of human PERK kinase; Q9NZJ5; CHO PERK-DD fusion, SEAP luminescence translation reporter; inhibition, % at 5.6 µM; 220,000 tested, 0.17% active; AID 1416;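 active = inhibition above the mean inhibition of all tested compounds plus 3 SD, set separately per screening campaign, cut at about 2.9% in these data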;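 note: PERK kinase domain activated by AP20187 dimerizer at 100 nM; 0% = DMSO with dimerizer and 100% = rapamycin at 8.4 µM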
# Runt-CBFb FRET – blocks binding of human RUNX1 Runt domain to CBFb; Q01196+Q13951; Cerulean-Runt/Venus-CBFb FRET ratio 530/480, 1 h; inhibition, % at 20 µM; 220,000 tested, 0.46% active; AID 1496;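 active = inhibition over about 50% at 20 µM in the single-dose screen, limit read from the data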;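 note: 0% = DMSO wells and 100% = excess unlabeled CBFb competitor control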
#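 Measured by: fluorescence energy transfer, 422 nm excitation, 530/480 nm emission; test system: Cerulean-tagged RUNX1 Runt domain (FRET donor) fusion protein; buffer or medium: Tris pH 7.5 buffer with BSA; compound: one dose, 20 µM compound, 1% DMSO; times: two 1 h room-temperature incubations shielded from light; benchmarks: unlabeled CBFb 5 µM, positive control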
# Active calls of the source: *; u = inconclusive; x = not tested or not shown; [ ] = another dose, or the depositor's remark.
SMILES,RanGTP-Impb inh,eIF4E-4G inh,Runt-SMMHC FRET,Hck Nef HTS,PERK inh,Runt-CBFb FRET
Cc1ccc2nc3c(cc(C(=O)NCc4ccco4)c(=N)n3C3CCCC3)c(=O)n2c1,187*,x,x,x,x,x
COc1ccc(N/C=C\C(=O)c2ccc3c(c2)OCO3)cc1OC,1,-6,-46,11,-1,-26
Cc1ccc2nc3c(cc(C#N)c(=O)n3CCN3CCOCC3)c(=O)n2c1,x,x,63*,x,x,146*
N#Cc1cc(Cl)c(N2CCOCC2)cc1C#N,4,1,-3,0,-1,0
Cc1ccccc1NC(=O)c1cccnc1,4,x,x,x,x,x
COc1ccc(Cc2nnc(SCC(=O)N(C)c3ccccc3)o2)cc1,-5,x,x,x,x,x
Nc1cccc2c1C(=O)N(C(=O)c1ccco1)C2=O,26*,0,84*,-86,1,-45
CC(C)n1nc(C(=O)Nc2nc3ccccc3[nH]2)c2ccccc2c1=O,-1,0,2,19,0,103*
CCCCOC(=O)C1C2C=C[C@]3(CN(CCCOC)C(=O)[C@H]13)O2 (stereo partly drawn),-3,-20,-2,0,3.4*,0
O=C(Nc1ccc(N2CCOCC2)cc1)c1ccc2nc(-c3ccco3)c(-c3ccco3)nc2c1,u,-7,-27,11,0,10
Clc1ccc(CCNc2ncnc3nc[nH]c23)cc1,x,1,1,29,1,2
O=C(O)C(=O)/C(=C\c1ccc([N+](=O)[O-])cc1)c1ccc2ccccc2n1,9,0,25,-5,1,15
CCN(CC)S(=O)(=O)c1ccc(N2CCCC2)c(NC(=O)c2c(-c3ccccc3)noc2C)c1,4,x,x,x,x,x
O=C1NN(c2ccc(Br)cc2)C(=O)/C1=C\c1ccc(O)cc1O,142*,x,x,x,x,x
Cc1cccc(CN2CCCC(C(=O)c3ccc4c5c(cccc35)CC4)C2)n1 (stereo not drawn),-4,1,2,154*,1,-2
CN1/C(=C\C(=O)c2ccco2)C(C)(C)c2ccccc21,8,-7,79*,33,0,9
O=C(O)C1CCCCC1C(=O)Nc1ccc(S(=O)(=O)N2CCCC2)cc1 (stereo not drawn),3,x,x,x,x,x
CCCn1nc(C(=O)Oc2ccc3c(C)cc(=O)oc3c2)c2ccccc2c1=O,7,2,88*,16,1,43
Cc1ccc2nc3c(cc(C#N)c(=O)n3-c3nccs3)c(=O)n2c1,191*,12,65*,185*,1,12
Cc1cccn2c(=O)c3cc(C(=O)NCc4ccco4)c(=N)n(C4CCCCC4)c3nc12,130*,x,x,x,x,x
CSc1nc2nc3c(cc2c(=O)n1-c1ccccc1C)CCCC3,-1,0,-4,16,-2,0
O=C(CCC(=O)NNC(=O)c1ccccc1[N+](=O)[O-])NCc1ccccc1,1,-3,3,20,0,-2
CC(C)CN(C(=O)CN1CCc2ccccc21)c1c(N)n(CC(C)C)c(=O)[nH]c1=O,8,-1,72*,3,0,35
Nc1c(C(=O)N2CCCCCC2)oc2ccccc12,-4,x,x,x,x,x
O=S(=O)(Cc1ccccc1)N1CCN(c2ccccc2)CC1,59*,-7,-4,2,1,x
SMILES,RanGTP-Impb inh,eIF4E-4G inh,Runt-SMMHC FRET,Hck Nef HTS,PERK inh,Runt-CBFb FRET
CCOC(=O)c1c(-c2cccs2)csc1NC(=O)C(C)(C)C,-3,-1,-6,-2,-1,110*
COc1ccc(NC(=O)CSc2nnc(-c3ccccn3)n2N)c(OC)c1,1,-4,0,1,0,3
Oc1ccc2ccccc2c1/C=N/n1cnnc1,3,4,116*,-3,0,67*
Cc1nc2cc(NC(=O)c3ccc(Br)s3)ccc2s1,7,x,x,x,x,x
COc1ccccc1NC(=O)c1cc2ccc(O)cc2o/c1=N\O,135*,-6,81*,6,0,95*
CC(CNC(=O)c1ccc(NC2=NC3CS(=O)(=O)CC3S2)cc1)c1ccccc1 (stereo not drawn),-1,x,x,x,x,x
COc1ccc(COC(=O)C2=C(C)NC(=O)NC2c2cccc(Br)c2)cc1 (stereo not drawn),-4,x,x,x,x,x
O=C(COC(=O)c1ccc(O)cc1)NCc1ccc2c(c1)OCO2,1,-4,0,25,0,0
CCOc1ccc(NC(=O)CN(C)S(=O)(=O)c2ccc3c(c2)CCC(=O)N3)cc1,0,0,60*,8,-1,2
Cc1ccc(O)c(C(=O)c2cc(C#N)c(=O)n(-c3nccs3)c2)c1,0,3,-79,26,1,-64
CCOC(=O)c1sc(Nc2nc3c(OC)cccc3s2)cc1C,10,-2,92*,23,0,41
Cn1nc(C(F)(F)F)c(-c2ccccc2)c1NC(=O)CCC(=O)O,6,-1,-1,-12,3.5*,0
CC(C)OC(=O)C(NC(=O)c1ccccc1)=C1CCCCC1,-1,7,-1,-1,-1,-2
N#Cc1cc2c(=O)n3ccccc3nc2n(CCCN2CCOCC2)c1=O,95*,-2,62*,149*,1,77*
O=C(c1ccco1)N1C(=O)c2cccc3cccc1c23,x,5,-6,6,2,-2
O=C(NN=C1CCCCCC1)c1ccc(Br)o1,5,-35,1,-6,-1,-2
CN(C(=O)COC(=O)/C=C/c1ccc(Cl)c(Cl)c1)c1c(N)n(Cc2ccccc2)c(=O)[nH]c1=O,7,x,x,x,x,x
Cc1nc(-c2ccccc2)cs1,0,2,1,-1,1,-1
O=C(CC1C(=O)NCCN1CCCc1ccccc1)NCCc1ccccc1F (stereo not drawn),-3,x,x,x,x,x
COc1ccc(C(=O)NNC(=O)C2CCN(S(=O)(=O)c3ccc(C)cc3)CC2)cc1,0,6,1,5,0,-1
O=C(O)CCN1C(=O)C2C3CC(C2C1=O)C1C(c2ccccc2)c2sc(=O)[nH]c2SC31 (stereo not drawn),21*,-5,-1,9,2,12
CN1CCN(CCCNC(=O)c2ccc(/C=C3\Sc4ccccc4N(Cc4ccccc4F)C3=O)cc2)CC1,u,31*,28,-23,0,13
COc1ccc(S(=O)(=O)N2CCC(C(=O)NCc3cccnc3)CC2)cc1C,5,x,x,x,x,x
Cn1c(=O)[nH]c(=O)c2c1nc(SCC(=O)O)n2CCOc1ccccc1,-2,x,x,x,x,x
O=C(O)COc1ccccc1C(Nc1cccnc1)c1cc(Cl)c2cccnc2c1O (stereo not drawn),-1,27,-27,19,2,-3
COC(=O)c1ccc(S(=O)(=O)NCc2ccco2)n1C,1,5,1,6,0,-2
